ChEMBL document CHEMBL3124793, “Discovery of spirofused piperazine and diazepane amides as selective histamine-3 antagonists with in vivo efficacy in a mouse model of cognition” (J Med Chem, 2014)

Tests used:
Histamine H3 receptor [1] = target: T1, Histamine H3 receptor (Homo sapiens, UniProt Q9Y5N1); test: Antagonist activity at human histamine H3 receptor long form expressed in CHOK1 cells assessed as inhibition of R-alpha-methylhistamine-induced [35S]GTPgammaS binding after 3 hrs by scintillation proximity assay; format: functional, cell-based, CHO-K1
T1 sequence (Q9Y5N1 whole entry): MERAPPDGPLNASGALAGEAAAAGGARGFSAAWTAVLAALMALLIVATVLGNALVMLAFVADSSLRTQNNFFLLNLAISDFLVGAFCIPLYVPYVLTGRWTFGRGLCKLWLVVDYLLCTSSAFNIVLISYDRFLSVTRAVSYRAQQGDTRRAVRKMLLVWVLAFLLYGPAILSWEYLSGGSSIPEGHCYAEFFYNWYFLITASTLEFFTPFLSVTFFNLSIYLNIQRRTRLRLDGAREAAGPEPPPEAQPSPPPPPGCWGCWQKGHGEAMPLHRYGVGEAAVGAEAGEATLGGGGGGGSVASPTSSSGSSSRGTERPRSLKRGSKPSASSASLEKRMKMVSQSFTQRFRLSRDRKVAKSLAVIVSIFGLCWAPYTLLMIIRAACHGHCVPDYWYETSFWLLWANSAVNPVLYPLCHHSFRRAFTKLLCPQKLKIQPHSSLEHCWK
Method in brief: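 Membranes from CHO-K1 cells stably expressing human H3R long form (445 aa) incubated 3 h with test compound, 25 nM R-α-methylhistamine, 10 μM GDP, 0.2 nM [35S]GTPγS and WGA PVT SPA beads; bead-bound [35S]GTPγS counted by scintillation. Average of n > 2, standard error <20%.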

[2] = target: Voltage-gated inwardly rectifying potassium channel KCNH2 (Homo sapiens, UniProt Q12809); test: Inhibition of human ERG expressed in CHOK1 cells by electrophysiological analysis
Sequence of Voltage-gated inwardly rectifying potassium channel KCNH2 (Q12809 whole entry): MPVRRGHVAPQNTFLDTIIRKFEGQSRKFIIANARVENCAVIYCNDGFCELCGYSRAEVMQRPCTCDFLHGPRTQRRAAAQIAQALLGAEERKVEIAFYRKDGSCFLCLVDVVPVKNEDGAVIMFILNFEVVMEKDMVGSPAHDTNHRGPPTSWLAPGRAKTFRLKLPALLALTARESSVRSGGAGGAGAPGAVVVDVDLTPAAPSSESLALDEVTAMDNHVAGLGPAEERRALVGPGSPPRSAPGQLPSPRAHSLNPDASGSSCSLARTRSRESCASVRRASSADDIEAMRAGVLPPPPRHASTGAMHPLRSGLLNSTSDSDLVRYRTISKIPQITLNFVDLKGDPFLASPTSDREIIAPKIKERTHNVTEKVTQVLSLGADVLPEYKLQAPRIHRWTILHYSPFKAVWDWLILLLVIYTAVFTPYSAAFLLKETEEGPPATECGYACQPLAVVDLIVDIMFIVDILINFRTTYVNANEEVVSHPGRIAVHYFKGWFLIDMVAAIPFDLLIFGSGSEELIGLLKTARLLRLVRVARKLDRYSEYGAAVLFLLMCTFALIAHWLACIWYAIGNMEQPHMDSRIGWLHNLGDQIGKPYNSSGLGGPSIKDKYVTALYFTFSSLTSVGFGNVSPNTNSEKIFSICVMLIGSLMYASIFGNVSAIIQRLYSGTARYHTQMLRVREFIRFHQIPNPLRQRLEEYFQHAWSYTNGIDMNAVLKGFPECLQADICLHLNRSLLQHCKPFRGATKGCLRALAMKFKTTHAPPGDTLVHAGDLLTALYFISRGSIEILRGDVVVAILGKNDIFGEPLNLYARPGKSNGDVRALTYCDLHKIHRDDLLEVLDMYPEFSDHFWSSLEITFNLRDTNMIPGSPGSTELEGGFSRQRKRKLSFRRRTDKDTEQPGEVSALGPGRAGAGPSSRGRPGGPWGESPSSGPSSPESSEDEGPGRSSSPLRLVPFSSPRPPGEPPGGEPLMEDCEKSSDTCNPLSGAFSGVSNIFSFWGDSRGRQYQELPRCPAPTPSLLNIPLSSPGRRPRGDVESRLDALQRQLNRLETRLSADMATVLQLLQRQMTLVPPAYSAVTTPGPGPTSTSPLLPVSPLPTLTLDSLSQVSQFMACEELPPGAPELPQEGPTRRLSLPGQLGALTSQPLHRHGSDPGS

[3] = Octanol-water partition coefficient, log D of the compound by shake flask HPLC analysis; format: physicochemical
Method in brief: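 logD between octanol and water by shake-flask with HPLC analysis.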

[4] = Apparent permeability from apical to basolateral side in MDCK cells; format: ADME, cell-based, Canis lupus familiaris; settings: dog
Method in brief: (§1)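 MDCK monolayers; A-to-B Papp in 1 × 10⁻⁶ cm/s; efflux taken as ratio of A-to-B Papp over B-to-A Papp.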

[5] = Intrinsic clearance in rat liver microsomes; format: ADME; settings: read-out: CLH
Histamine H3 receptor [6] = target: T1, Histamine H3 receptor; test: Displacement of [3H]-N-alpha-methylhistamine from human histamine H3 receptor expressed in CHOK1 cells after 1.5 hrs by scintillation proximity assay; format: cell-based, CHO-K1
Method in brief: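 Human H3R-CHO-K1 membranes incubated 1.5 h with test compound and [3H]-N-α-methylhistamine in SPA format; nonspecific binding defined with 10 μM imetit; bead-bound radioligand counted. Average of n > 2, standard error <50%.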

[7] = Equilibrium solubility of the compound at pH 7.4; format: physicochemical; settings: buffer
[8] = Intrinsic clearance in human liver microsomes; format: ADME; settings: read-out: CLH
Method in brief: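 Human liver microsomal clearance, expressed as μL/min/mg.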

[9] = Percentage unbound in rat plasma; format: ADME, cell-free
Method in brief: (§2)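 Plasma protein binding in human or rat plasma, expressed as percent free.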

[10] = Percentage unbound in human plasma; format: ADME, cell-free; method in brief: as §2
[11] = Half life in rat at 2.3 umol/kg, iv; format: ADME, organism-based; settings: in vivo
Method in brief: (§3)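 IV dosing in male fasted rats, doses in μmol/kg; mean Vss, half-life and clearance derived; number of rats per compound reported.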

Rattus norvegicus [12] = test: […] clearance in rat at 2.3 umol/kg, iv; format: ADME, organism-based; settings: in vivo; method in brief: as §3
[13] = Volume of distribution at steady state in rat at 2.3 umol/kg, iv; format: ADME, organism-based; settings: in vivo, read-out: Vdss; method in brief: as §3
MDCK = test: Efflux ratio of apparent permeability from apical to basolateral side over basolateral to apical side in MDCK cells; format: ADME, cell-based, Canis lupus familiaris; settings: dog; method in brief: as §1
[14] = Volume of distribution at steady state in rat at 1.8 umol/kg, iv; format: ADME, organism-based; settings: in vivo, read-out: Vdss; method in brief: as §3
[15] = Half life in rat at 1.8 umol/kg, iv; format: ADME, organism-based; settings: in vivo; method in brief: as §3
Rattus norvegicus [16] = test: […] clearance in rat at 1.8 umol/kg, iv; format: ADME, organism-based; settings: in vivo; method in brief: as §3

Row | Compound | IC50 (Histamine H3 receptor [1]) | IC50 [2] | logD [3] | Ki (Histamine H3 receptor [6]) | also measured
1 | O=C(c1ccccc1)N1CCC2(CC1)CCN(C(=O)C1CCN(C3CCC3)CC1)C2 | 340 nM | – | – | – | –
2 | O=C(N1CCCN(C2CCC2)CC1)N1CCC2(CCCN(C3CCOCC3)C2)C1 (configuration not stated) | 4.4 nM | > 33000 nM | 0.23 | – | –
3 | O=C(C1CC12CCN(C1CCOCC1)CC2)N1CCN(C2CC2)CC1 (racemic) | – | – | – | 11 nM | Papp A→B [4]: 8.4 ×10⁻⁶ cm/s; microsomal CLint [5]: 20 µL/min/mg; solubility thermodynamic [7]: > 500 µM; microsomal CLint [8]: < 4 µL/min/mg
4 | O=C(C1CC12CCN(c1ccccc1)CC2)N1CCN(C2CCCCC2)CC1 (racemic) | – | – | 3.63 | 1670 nM | –
5 | O=C(C1CC12CCN(C1CCOCC1)CC2)N1CCN(C2CCCC2)CC1 (racemic) | – | – | – | 1.4 nM | Papp A→B [4]: < 2.2 ×10⁻⁶ cm/s; fraction unbound [9]: 0.65; fraction unbound [10]: 0.5; microsomal CLint [5]: 43 µL/min/mg; solubility thermodynamic [7]: > 500 µM; microsomal CLint [8]: 7.2 µL/min/mg
6 | O=C(c1ccccc1)N1CCC2(CC1)CC(C(=O)N1CCN(C3CCC3)CC1)C2 | – | > 33000 nM | 2.09 | – | –
7 | O=C(N1CCN(C2CCC2)CC1)N1CCC2(CCN(S(=O)(=O)c3ccccc3)CC2)C1 | 21 nM | – | 2.27 | – | –
8 | O=C(C1CC12CCN(C1CCOCC1)CC2)N1CCN(c2ccncc2)CC1 (racemic) | – | – | -1.09 | 8.4 nM | –
9 | O=C(C1CC12CCN(Cc1ccccc1)CC2)N1CCN(C2CCCCC2)CC1 (racemic) | – | – | 2.81 | 103 nM | –
10 | CC(C)N1CCN(C(=O)N2CCC3(CCCN(C4CCOCC4)C3)C2)CC1 (configuration not stated) | 140 nM | > 33000 nM | -0.19 | – | –
11 | CC(C)N1CCC2(CC1)CC2C(=O)N1CCN(C2CCCCC2)CC1 (racemic) | 19 nM | – | 0.74 | 47 nM | –
12 | O=C(C1CC2(CCN(c3ccccc3)CC2)C1)N1CCN(C2CCC2)CC1 | 66 nM | > 33000 nM | 3.25 | – | –
13 | O=C(C1CC2(CCN(C3CCOCC3)CC2)C1)N1CCCN(C2CCC2)CC1 | 0.8 nM | – | -0.89 | – | –
14 | CN1CCN(C(=O)C2CC23CCN(C2CCOCC2)CC3)CC1 (racemic) | 1100 nM | – | – | 1300 nM | –
15 | O=C(c1ccccc1)N1CCC2(CC1)CCN(C(=O)N1CCCN(C3CCC3)CC1)C2 | 3.6 nM | > 33000 nM | 1.22 | – | –
16 | O=C(c1ccccc1)N1CCC2(CC1)CCN(C(=O)N1CCN(C3CCC3)CC1)C2 | 13 nM | > 33000 nM | 1.8 | – | Papp A→B [4]: 8.8 ×10⁻⁶ cm/s; half-life [11]: 66 min; CL (Rattus norvegicus [12]): 91 mL/min/kg; microsomal CLint [5]: 25 µL/min/mg; solubility thermodynamic [7]: > 500 µM; Vd [13]: 3.7 L/kg; Ratio (MDCK): 4.5; microsomal CLint [8]: 18 µL/min/mg
17 | O=C(C1CC12CCN(CCc1ccccc1)CC2)N1CCN(C2CCCCC2)CC1 (racemic) | 16 nM | – | – | 21 nM | –
18 | O=C(c1ccccc1)N1CCC2(CCCN(C(=O)N3CCCN(C4CCC4)CC3)C2)CC1 | 18 nM | – | 1.62 | – | –
19 | O=C(C1CC12CCN(C1CCCCC1)CC2)N1CCN(C2CCCCC2)CC1 (racemic) | – | 20800 nM | – | 19 nM | Papp A→B [4]: < 1.7 ×10⁻⁶ cm/s; fraction unbound [9]: 0.62; fraction unbound [10]: 0.81; microsomal CLint [5]: 31 µL/min/mg; solubility thermodynamic [7]: > 500 µM; Ratio (MDCK): > 2; microsomal CLint [8]: 14 µL/min/mg
20 | CC(C)S(=O)(=O)N1CCC2(CCN(C(=O)N3CCCN(C4CCC4)CC3)C2)CC1 | 3.2 nM | > 33000 nM | 0.8 | – | Vd [14]: 2.1 L/kg; Papp A→B [4]: 7.8 ×10⁻⁶ cm/s; microsomal CLint [5]: 34 µL/min/mg; half-life [15]: 36 min; CL (Rattus norvegicus [16]): 53 mL/min/kg; solubility thermodynamic [7]: > 500 µM; Ratio (MDCK): 6; microsomal CLint [8]: 20 µL/min/mg
